Active and inactive are the calls of the source. The rule behind the calls is not given here.
Key:
Mus musculus = assay: Induction of ERalpha degradation in CD1 mouse xenografted with human MCF7 cells assessed as reduction in ERalpha level at 10 mg/kg, sc measured after 3 days by Western blotting analysis; format: functional, organism-based; details: time 3.0 day
[1] = Half life in CD1 mouse at 10 mg/kg, sc administered as single dose […]; format: ADME, organism-based; details: in vivo
T47D = assay: Antiproliferative activity against human T47D cells assessed as growth inhibition incubated for 7 days by CellTiter-Glo assay; format: functional; details: 168 h, time 7 day
Summary of the method: (§1)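 Breast lines from ATCC, maintained in ATCC-specified media, treated with increasing compound doses in full-serum (complete) media for 7 days. Relative cell number measured by CellTiter-Glo ATP read-out.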

MCF7 [2] = assay: Antiproliferative activity against human MCF7 cells assessed as growth inhibition preincubated with estradiol for 30 mins followed by compound addition and measured after 72 hrs by CellTiter-Glo assay; format: functional
Estrogen receptor [3] = target: T1, Estrogen receptor (Homo sapiens, UniProt P03372); assay: Induction of ERalpha degradation in human MCF7 cells assessed as decrease in ERalpha protein expression incubated for 24 hrs by Western blot analysis; format: cell-based
T1 sequence (P03372 whole entry): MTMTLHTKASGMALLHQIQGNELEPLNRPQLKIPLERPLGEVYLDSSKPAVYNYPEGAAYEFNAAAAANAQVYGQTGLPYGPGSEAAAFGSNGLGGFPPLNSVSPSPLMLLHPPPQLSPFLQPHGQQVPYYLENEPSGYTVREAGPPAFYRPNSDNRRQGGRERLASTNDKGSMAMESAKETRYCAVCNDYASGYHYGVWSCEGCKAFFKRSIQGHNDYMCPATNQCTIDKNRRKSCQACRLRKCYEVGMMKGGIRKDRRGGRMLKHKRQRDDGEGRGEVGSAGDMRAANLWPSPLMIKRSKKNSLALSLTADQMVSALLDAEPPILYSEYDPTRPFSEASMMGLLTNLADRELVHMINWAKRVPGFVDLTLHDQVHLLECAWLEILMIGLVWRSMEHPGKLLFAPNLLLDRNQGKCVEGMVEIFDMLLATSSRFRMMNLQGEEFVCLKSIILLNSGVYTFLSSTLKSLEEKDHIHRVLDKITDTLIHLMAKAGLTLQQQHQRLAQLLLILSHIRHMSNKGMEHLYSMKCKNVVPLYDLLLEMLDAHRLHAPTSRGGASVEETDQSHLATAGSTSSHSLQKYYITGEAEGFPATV

[4] = Plasma protein binding in human; format: ADME, cell-free; details: read-out: PPB
Estrogen receptor [5] = target: T1, Estrogen receptor; assay: Binding affinity to recombinant His-tagged ERalpha LBD (307 to 554 residue) (unknown origin) expressed in Escherichia coli preincubated for 15 mins followed by ligand addition and measured after 1 hr by fluorescent polarization assay
Summary of the method: (§2)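 ERα LBD (aa 307–554), WT or D538G, S463P, Y537S, with N-terminal Avi-Tev-His tag, expressed in E. coli T7 Express (20 °C, 12 h, IPTG). Purified by Ni-NTA then size exclusion. Compound preincubated with protein 15 min, fluorescent ligand added, 1 h at room temperature. FP read ex 485/em 535 nm; duplicate runs averaged.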

MCF7 [6] = assay: Antiproliferative activity against human MCF7 cells assessed as reduction in cell viability preincubated with estradiol for 30 mins followed by compound addition and measured after 7 days by CellTiter-Glo assay; format: functional, cell-based
Summary of the method: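 MCF7 cells seeded in hormone-deprived media for 72 h. All wells except minimum-signal controls received 0.1 nM estradiol for 30 min, then compound in a 10-point dose series. Incubated 7 days at 37 °C, 5% CO2; ATP content read by CellTiter-Glo 2.0. Duplicate runs averaged.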

[7] = Toxicity in CD1 mouse xenografted with human MCF7 cells assessed as change in body weight at 10 mg/kg, sc administered once daily for 28 days; format: organism-based; details: in vivo, 672 h, time 28 day
Summary of the method: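 Mice implanted with 17β-estradiol pellets (0.18 mg) 2 days before sc right-flank inoculation of 10×10^6 MCF-7 cells in PBS/Matrigel (50:50). Randomized at mean tumor 165 mm³, 8 per group. Dosed 10 mg/kg sc qd; fulvestrant reference 3 mg/mouse sc weekly. Caliper measurements twice weekly, V = 0.5a×b². TGI from medians. Body weight recorded before each dosing.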

[8] = Cmax in CD1 mouse at 10 mg/kg, sc administered as single dose […]; format: ADME, organism-based; design: route subcutaneous, dose 10 mg/kg; details: in vivo
[9] = Half life in CD1 mouse at 0.3 mg/kg, iv administered as cassette dosing […]; format: ADME, organism-based; details: in vivo
[10] = target: T2, Estrogen receptor (Homo sapiens) (UniProt P03372); assay: Induction of ERalpha degradation in human T47D cells assessed as decrease in ERalpha protein expression incubated for 24 hrs by Western blotting analysis; format: cell-based
T2 sequence (whole entry): T1 sequence (P03372 whole entry)
Summary of the method: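 T47D cells were treated with increasing doses for 24 h. Lysates were western blotted with rabbit anti-ERα, and actin served as the loading control. DC50 was read from the dose series.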

Estrogen receptor [11] = target: Estrogen receptor (Homo sapiens, UniProt P03372, D538G); assay: Binding affinity to ERalpha D538G mutant (unknown origin) expressed in Escherichia coli preincubated for 15 mins followed by ligand addition and measured after 1 hr by fluorescent polarization assay; summary of the method: as §2
Estrogen receptor (Homo sapiens, UniProt P03372, D538G), sequence (P03372 whole entry D538G): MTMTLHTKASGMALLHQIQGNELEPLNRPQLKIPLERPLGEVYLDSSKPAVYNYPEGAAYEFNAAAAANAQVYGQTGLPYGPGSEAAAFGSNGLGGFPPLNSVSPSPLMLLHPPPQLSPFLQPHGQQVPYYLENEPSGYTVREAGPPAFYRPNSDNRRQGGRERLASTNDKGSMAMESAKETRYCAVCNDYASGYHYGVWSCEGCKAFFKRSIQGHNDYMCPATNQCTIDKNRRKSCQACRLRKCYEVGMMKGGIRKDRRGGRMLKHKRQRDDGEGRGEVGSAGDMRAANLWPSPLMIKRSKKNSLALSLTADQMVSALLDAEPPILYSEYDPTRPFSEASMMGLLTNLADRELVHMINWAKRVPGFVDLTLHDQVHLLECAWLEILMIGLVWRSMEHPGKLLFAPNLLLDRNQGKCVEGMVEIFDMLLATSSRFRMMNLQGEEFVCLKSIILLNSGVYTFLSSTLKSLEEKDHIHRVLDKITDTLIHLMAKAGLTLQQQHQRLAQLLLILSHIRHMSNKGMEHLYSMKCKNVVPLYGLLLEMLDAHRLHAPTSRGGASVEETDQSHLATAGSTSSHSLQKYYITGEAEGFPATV

Estrogen receptor [12] = target: Estrogen receptor (Homo sapiens, UniProt P03372, S463P); assay: Binding affinity to ERalpha S463P mutant (unknown origin) expressed in Escherichia coli preincubated for 15 mins followed by ligand addition and measured after 1 hr by fluorescent polarization assay; summary of the method: as §2
Estrogen receptor (Homo sapiens, UniProt P03372, S463P), sequence (P03372 whole entry S463P): as the sequence (P03372 whole entry D538G) above, with S463P, G538D counted along it

Estrogen receptor [13] = target: T1, Estrogen receptor; assay: Induction of ERalpha degradation in human MCF7 cells assessed as decrease in ERalpha protein expression incubated for 48 hrs in presence of VHL298 by Western blotting analysis; format: cell-based
Summary of the method: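 MCF7 in-cell western for ERα normalized to tubulin after dose titration co-treated with VHL298 at 5 μM, 48 h total treatment before collection.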

[14] = Microsomal stability in human liver microsomes assessed as intrinsic clearance measured upto 60 mins; format: ADME, Microsome; details: read-out: CLH
Summary of the method: (§3)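 Compounds at 2 μM final incubated with pooled human or male mouse liver microsomes. Percent remaining measured at 0, 15, 30, 45 and 60 min and used to calculate in vitro half-life.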

Estrogen receptor [15] = target: Estrogen receptor (Homo sapiens, UniProt P03372, Y537S); assay: Binding affinity to ERalpha Y537S mutant (unknown origin) expressed in Escherichia coli preincubated for 15 mins followed by ligand addition and measured after 1 hr by fluorescent polarization assay; summary of the method: as §2
Estrogen receptor (Homo sapiens, UniProt P03372, Y537S), sequence (P03372 whole entry Y537S): as the sequence (P03372 whole entry D538G) above, with Y537S, G538D counted along it

[16] = AUCinfinity in CD1 mouse at 10 mg/kg, sc administered as single dose […]; format: ADME, organism-based; design: route subcutaneous, dose 10 mg/kg; details: in vivo
[17] = Drug uptake in CD1 mouse plasma xenografted with human MCF7 cells 10 mg/kg, sc measured after 3 hrs post last dose; details: in vivo
[18] = Microsomal stability in mouse liver microsomes assessed as intrinsic clearance measured upto 60 mins; format: ADME, Microsome; details: read-out: CLH; summary of the method: as §3
MDA-MB-231 = assay: Antiproliferative activity against human MDA-MB-231 cells assessed as growth inhibition incubated for 7 days by CellTiter-Glo assay; format: functional; details: MDA-MB-231, 168 h, time 7 day; summary of the method: as §1

half-life [1]: 17 h
GI50 (T47D): 171 nM
GI50 (MCF7 [2]): > 10000 nM
DC50 (Estrogen receptor [3]): 4.5 nM
fraction unbound [4]: < 0.004
IC50 (Estrogen receptor [5]): 53 nM
EC50 (MCF7 [6]): 14 nM
Cmax [8]: 2130 nM
half-life [9]: 8.7 h
Activity [10]: Active
IC50 (Estrogen receptor [11]): 517 nM
IC50 (Estrogen receptor [12]): 203 nM
DC50 (Estrogen receptor [13]): 14 nM
microsomal CLint [14]: 59 µL/min/mg
IC50 (Estrogen receptor [15]): 419 nM
AUC(0-inf) [16]: 14.6 µM·h
Drug uptake [17]: Active
microsomal CLint [18]: 249 µL/min/mg
GI50 (MDA-MB-231): > 10000 nM
SMILES: Cc1ncsc1-c1ccc([C@@H](C)NC(=O)[C@@H]2C[C@@H](O)CN2C(=O)[C@H](NC(=O)COCCOCc2cn(CCOc3ccc(N(Cc4cccc(O)c4Cl)CC4(c5ccccc5F)CCCC4)cc3)nn2)C(C)(C)C)cc1
Activity (Mus musculus): Active
Activity [7]: Non-Toxic
